Shown are actives, neighbours in structure and some others; about 2.9% of the full set was active somewhere.
TRPC4 agonist = activators of mouse TRPC4 channel. Q9QUQ5. HEK293 TRPC4beta/mu-opioid, Fluo4 calcium fluorescence; active compounds read high. B-score at 10 µM. actives 0.49% (n = 310,000);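 active means B-score above 5 SD of library B-scores, and initial fluorescence ratio not above library mean plus 5 SD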;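 further: positive B-score marks a calcium rise read as TRPC4 activation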
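Assay system: HEK293 stable line with TRPC4beta plus mu-opioid receptor; schedule: 45 min room-temperature Fluo4 loading, 110 s read; technique: kinetic Fluo4 calcium fluorescence; evaluation: integrated baseline-normalised fluorescence ratio, converted to per-well B score; controls: buffer (low) and maximal DAMGO (high)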
Kir21 block = inhibitors of mouse Kir2.1 inward-rectifier potassium channel. P35561. HEK293-Kir2.1, FluxOR thallium flux fluorescence; active compounds read low. B-score at 10 µM. actives 0.85% (n = 310,000);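 active means fluorescence ratio B-score at or below minus 3 SD of library scores, with starting-brightness B-score within 2 SD, cut at about -4.2 in these data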;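 further: channel flux triggered by added potassium and thallium sulfate stimulus; B-score of peak minus minimum fluorescence over baseline after thallium stimulus; more negative B-score means stronger Kir2.1 block with less thallium influx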
Target sequence (P35561 whole entry, looked up): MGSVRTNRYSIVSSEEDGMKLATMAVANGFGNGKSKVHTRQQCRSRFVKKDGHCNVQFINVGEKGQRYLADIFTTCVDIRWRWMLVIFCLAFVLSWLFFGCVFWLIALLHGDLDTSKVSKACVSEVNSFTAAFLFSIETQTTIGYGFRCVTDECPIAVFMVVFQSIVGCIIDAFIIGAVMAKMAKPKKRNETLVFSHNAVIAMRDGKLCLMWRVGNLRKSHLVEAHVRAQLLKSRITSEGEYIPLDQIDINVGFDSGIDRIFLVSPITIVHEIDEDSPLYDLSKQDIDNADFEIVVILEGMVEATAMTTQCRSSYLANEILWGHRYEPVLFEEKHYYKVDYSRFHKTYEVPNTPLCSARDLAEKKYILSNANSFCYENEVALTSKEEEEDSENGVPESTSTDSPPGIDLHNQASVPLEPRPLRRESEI
TRPC4 inh = inhibitors of mouse TRPC4 channel | Q9QUQ5 | AID 2247 | B-score at 10 µM | actives 0.39% (n = 300,000) | HEK293 TRPC4beta/mu-opioid, DAMGO-evoked Fluo4 calcium flux; active compounds read low;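 active means B-score over 3 SD under the library average, no early fluorescence shift, positive overall ratio signal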
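material = TRPC4beta/mu-opioid receptor HEK293 cell line | probe or stimulus = sequential submaximal and maximal DAMGO stimulation | compound dosing = one concentration per compound | measured by = Fluo4 Ca2+ flux fluorescence | evaluation = integrated fluorescence ratio relative to baseline, converted to per-well B score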
TRPC6 inhibitor = blocks the mouse TRPC6 cation channel; Q61143; HEK293-TRPC6, membrane potential dye, ACh-evoked depolarization; active compounds read low; B-score at 10 µM; actives 1.1% (n = 310,000);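 active means B-score under library mean minus 3 SD, initial fluorescence not abnormally high, positive integrated signal ratio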;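 further: B-score derived from integrated fluorescence ratio over the kinetic read; more negative B-score means stronger inhibition of depolarization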
TRPC6 act = activates the mouse TRPC6 cation channel; Q61143; HEK293-TRPC6 membrane potential dye fluorescence; active compounds read high; B-score at 10 µM; actives 0.13% (n = 310,000);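 active means B-score of the integrated fluorescence ratio above library mean plus 3 SD, and starting fluorescence ratio within library mean plus 5 SD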;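 further: higher score means more depolarization so channel activation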
TRPC4 PAM = allosteric potentiators of mouse TRPC4 channel; Q9QUQ5; HEK293 TRPC4beta/mu-opioid, DAMGO EC20, Fluo-4 Ca2+ flux; active compounds read high; B-score at 10 µM; actives 0.42% (n = 310,000);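 active means B-score of calcium response area above 5 SD of library B-scores, with initial fluorescence ratio within 5 SD of library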
A number is an active result; i = inactive; nt = no result given.

SMILES	TRPC4 agonist	Kir21 block	TRPC4 inh	TRPC6 inhibitor	TRPC6 act	TRPC4 PAM
CC1(C)CC(=O)c2cnc(NC3CC3)nc2C1	i	i	i	i	i	i
O=C(NCc1ccco1)c1ccc2c(c1)S(=O)(=O)c1ccccc1C2=O	i	i	i	i	i	i
Fc1ccc(NC(=S)Nc2ccc(F)c(Cl)c2)cc1Cl	i	-5.4	i	i	i	i
COc1ccc(/C=C(/NC(=O)c2ccco2)C(=O)N2CCOCC2)cc1	i	i	i	i	i	i
COc1cc(O)c(C(CCN2CCCC(C)C2)c2ccc3c(c2)OCO3)c(OC)c1 (configuration not stated)	i	i	i	i	i	i
CCOc1ccc([N+](=O)[O-])cc1CNC1CCCCCCC1	i	i	i	-5.9	i	i
CCn1c2ccc(C)cc2c2n[nH]c(=S)nc21	i	i	i	i	i	i
O=C(Cn1cccc1C(=O)c1ccccc1)NCCC1=CCCCC1	i	-6.82	i	i	i	i
COCCNC(=O)C1CCN(S(=O)(=O)c2c(C)noc2/C=C/c2cccs2)CC1	i	i	i	i	i	i
S=C(NCCC(c1ccccc1)c1ccccc1)Nc1cccc(Cl)c1	i	i	i	i	i	i
COc1cc(C2NC(=S)NC(c3ccccc3)=C2C(C)=O)cc(Cl)c1OCC(=O)O (configuration not stated)	i	i	i	i	i	i
COc1ccccc1CNC(=O)Cn1cccc1C(=O)c1ccccc1	i	i	i	i	i	i
Nc1nc(Cl)cc(N2CCC(c3cc(-c4ccc(Cl)cc4)n[nH]3)CC2)n1	i	i	i	i	i	i
CC(C)(C)c1cc(CCC(=O)NCCc2ccccn2)cc(C(C)(C)C)c1O	i	i	i	i	i	i
COc1ccccc1C(=O)N(CN1CCCC1=O)c1cccc(Cl)c1	i	i	i	i	i	i
Cc1ccc(N2CCN(C(=O)c3ccccc3F)CC2)c(C)c1	i	i	-7	i	i	i
Cc1cc(=O)oc2cc(OCC(=O)NC3CC(C)(C)NC(C)(C)C3)c(Cl)cc12	i	i	i	i	i	i
O=C(OCc1ccc(F)cc1)c1cc(S(=O)(=O)N2CCCCC2)ccc1N1CCOCC1	i	i	i	i	i	i
CN(/C(=N\S(=O)(=O)c1ccccc1)c1ccccc1)c1ccc(O)cc1	i	i	i	i	i	i
Cc1[nH][nH]c(=O)c1C(c1ccc(-c2cccc(Cl)c2)o1)c1c(C)[nH][nH]c1=O	i	-6.6	i	i	i	i
CC1CN(c2nc3c(c(=O)n(Cc4ccc(Cl)c(Cl)c4)c(=O)n3C)n2C)CC(C)O1 (configuration not stated)	i	i	i	i	i	14
S=C(Nc1cc(Cl)ccc1Oc1ccccc1)N1CCN(c2ccccn2)CC1	i	i	i	i	i	i
CSCCC(NC(=O)c1ccccc1Cl)C(=O)N1CCN(C(c2ccccc2)c2ccccc2)CC1 (configuration not stated)	i	-4.7	i	i	i	i
CC1(C)C(=O)NC(=O)N1Cc1ccccc1	76	i	i	i	i	i
CCCCn1c(=NC(=O)c2cccnc2)c(C(=O)OCC)cc2c(=O)n3ccccc3nc21	i	i	i	i	i	46
SMILES	TRPC4 agonist	Kir21 block	TRPC4 inh	TRPC6 inhibitor	TRPC6 act	TRPC4 PAM
O=C(CCl)Nc1ccccc1C(=O)NCc1ccccc1	i	i	i	i	i	i
CN(C)C(CNC(=O)c1ccc2c(c1)S(=O)(=O)c1ccccc1C2=O)c1ccco1 (configuration not stated)	120	i	-8	i	i	i
O=c1c2cc(Br)ccc2nc(-c2ccc(Cl)cc2)n1O	175	i	i	i	i	i
C/C=C(/C)C(=O)O[C@@H]1c2cc(OC)c(OC)c(OC)c2-c2c(cc3c(c2OC)OCO3)C[C@H](C)[C@]1(C)O	i	i	nt	i	i	16
S=C(NC1CCCCC1)N1CCN(Cc2ccccc2Cl)CC1	i	i	i	i	i	i
CN1CCN(C(=O)C23CC4CC(CC(C4)C2)C3)CC1	i	i	i	i	i	i
CC(C)(C)OC(=O)N1CCC[C@H]1c1nnc(SCc2cccc(Cl)c2)o1	i	-8.63	i	i	i	i
O=C(CCCc1nc(-c2ccc(Cl)cc2)no1)NC1CCCC1	i	-4.3	i	i	i	i
Cc1ccc(C(=O)NC(C)c2nnc(SCC(=O)NC3CCCC3)n2C)cc1 (configuration not stated)	i	i	i	i	i	i
Cc1oc(-c2ccc(Cl)cc2)nc1CS(=O)CC(=O)NCCN1CCCCCC1 (configuration not stated)	i	i	i	i	i	i
O=S(=O)(c1ccc(-n2cnnn2)cc1)N1CCC(N2CCCCC2)CC1	i	i	i	i	i	12
COc1ccccc1Nc1nnc(SCC(=O)N2CCCC2)s1	i	i	i	i	i	i
CCOC(=O)C1(CC2CC2)CCN(Cc2ccc3cccc(F)c3n2)CC1	45	i	-8	i	i	i
Cc1ccc(Nc2ncc3c(n2)CC(C)(C)CC3=O)cc1	i	i	i	i	i	18
Cc1cc(C)c(CN2CCN(Cc3ccc(C)o3)C(CCO)C2)c(-n2cccn2)c1 (configuration not stated)	77	i	i	i	i	i
O=C(NCCc1c[nH]c2ccccc12)/C(=C\c1cccnc1)NC(=O)c1ccccc1F	i	i	i	i	i	i
CCc1ccc(C(=O)O)cc1	i	i	i	i	i	i
On1nnc2ccc3ccccc3c21	i	i	i	i	i	i
COc1ccc(/C=N/NC(=O)C(=O)NCc2cccnc2)cc1	i	i	i	i	i	i
Cc1cccc(Cn2c(SCCN3CCCCC3)nc3c2c(=O)[nH]c(=O)n3C)c1	i	i	i	-5.7	i	i
CN(C)C(=O)c1ccc(Nc2nnc(-c3ccc(O)cc3)c3ccccc23)cc1	60	i	i	i	i	i
CN(C)CCNC(=O)c1cc(Sc2ccc(F)cc2)nc2ccccc12	i	i	i	i	i	31
COc1ccc(OCC(=O)Nc2ccccc2N2CCN(C)CC2)cc1	i	i	-6	i	i	i
CC(C)c1ccc(-n2c(-c3ccccc3)c[n+]3c2CCc2ccccc2-3)cc1	i	-14	i	i	i	i
CC(SCc1ccc(C(=O)O)o1)c1ccc(C(=O)O)o1 (configuration not stated)	i	i	i	i	i	i

High-throughput results as filed in PubChem BioAssay.
